Legend:
Bacillus subtilis = test: Antibacterial activity against Bacillus subtilis ATCC 6633 assessed as growth inhibition after 18 hrs by broth dilution method; type: functional; settings: ATCC 6633, 18 h
Outline: (§1)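 Twofold serial dilutions in heart infusion broth. Inoculum was a 24-h heart infusion broth culture diluted 100-fold in physiological saline. Tubes incubated 30 °C for 18 h; the table footnote gives 32 °C for 24 h. MIC in µg/ml is the lowest level giving complete growth inhibition.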

Klebsiella pneumoniae = test: Antibacterial activity against Klebsiella pneumoniae ATCC 10031 assessed as growth inhibition after 18 hrs by broth dilution method; type: functional; settings: ATCC 10031, 18 h; outline: as §1
Escherichia coli = test: Antibacterial activity against Escherichia coli NIHJ JC-2 assessed as growth inhibition after 18 hrs by broth dilution method; type: functional; settings: NIHJ JC-2, 18 h; outline: as §1
L1210 [1] = test: Antitumor activity against mouse L1210 cells allografted in ip dosed BDF1 mouse assessed as 30% increase in host lifespan administered for qd for 5 days; type: functional
Mus musculus [2] = test: (§2) Acute toxicity in ip dosed JCL-ICR mouse assessed as animal death; type: organism-based; settings: in vivo
Outline: (§3)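 Groups of ten female JCL-ICR mice given single ip dose in physiological saline; deaths followed over 7 days; LD50 (and LD10) derived by Litchfield–Wilcoxon method.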

[3] = as §2; type: organism-based; settings: JCL-ICR, in vivo; outline: as §3
Pseudomonas fluorescens = test: Antibacterial activity against Pseudomonas fluorescens NIHJ B-254 assessed as growth inhibition after 18 hrs by broth dilution method; type: functional; settings: NIHJ B-254, 18 h; outline: as §1
[4] = Therapeutic index, ratio of LD10 for JCL-ICR mouse to ED90 for mouse S180A cells allografted in ICR mouse; settings: read-out: TI
Rattus norvegicus [5] = test: Diabetogenic activity in Wistar rat assessed as increase in blood sugar level at 68 mg/kg, iv administered as single dose by glucose oxidase method; type: ADME, organism-based; set-up: dose 68 mg/kg, route intravenous; settings: in vivo
Outline: (§4)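 Male Wistar rats, about 200 g, five per group, fasted 16 h. Single iv dose into the femoral vein in physiological saline, equimolar across compounds. Caudal-vein blood sampled at set times over 24 h. Sugar measured by glucose oxidase.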

Proteus vulgaris = test: Antibacterial activity against Proteus vulgaris AHU 1469 assessed as growth inhibition after 18 hrs by broth dilution method; type: functional; settings: AHU 1469, 18 h; outline: as §1
Shigella sonnei = test: Antibacterial activity against Shigella sonnei assessed as growth inhibition after 18 hrs by broth dilution method; type: functional; outline: as §1
Salmonella typhi = test: Antibacterial activity against Salmonella typhi IFM 3020 assessed as growth inhibition after 18 hrs by broth dilution method; type: functional, Salmonella enterica subsp. enterica serovar Typhi; settings: Salmonella enterica, IFM 3020, 18 h
Outline: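 Twofold serial dilutions in heart infusion broth; inoculum from 24 h heart infusion broth culture diluted 100-fold in physiological saline; tubes incubated 30 °C for 18 h; MIC (µg/ml) = lowest level giving complete growth inhibition.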

Rattus norvegicus [6] = test: Diabetogenic activity in Wistar rat assessed as increase in blood sugar level at 30 to 120 mg/kg, ip qd for 1 month measured 24 hrs last drug dosage by glucose oxidase method; type: ADME, organism-based; set-up: dose 30-120 mg/kg, route intraperitoneal; settings: in vivo
Outline: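 Male Wistar rats, about 150 g, five per group. Drug in physiological saline given ip qd on days 1–30. Blood drawn 24 h after the last dose. Sugar measured by glucose oxidase.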

Micrococcus luteus = test: Antibacterial activity against Sarcina lutea ATCC 9341 assessed as growth inhibition after 18 hrs by broth dilution method; type: functional; settings: ATCC 9341, 18 h; outline: as §1
Mus musculus [7] = test: Toxicity in ICR mouse allografted with mouse EAC assessed as mortality at 150 mg/kg, ip qd for 5 days; type: organism-based; set-up: dose 150 mg/kg, route intraperitoneal; settings: in vivo, 120 h
Outline: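 Ehrlich ascites carcinoma (1 × 10^7 cells) implanted into ICR mice, six per group; compound ip daily for 5 days; mice sacrificed day 7; tumour burden as total packed cell volume (ascites volume × PCV), T/C % vs controls; mortality recorded.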

Mus musculus [8] = test: Ratio of compound LD10 to streptozotocin LD10 for JCL-ICR mouse; type: ADME, organism-based; settings: in vivo
Mus musculus [9] = test: Toxicity in ICR mouse allografted with mouse S180A assessed as mortality at 25 mg/kg, ip qd for 5 days; type: organism-based; set-up: dose 25 mg/kg, route intraperitoneal; settings: in vivo, 120 h
Outline: (§5)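 Ascites Sarcoma 180 (1 × 10^7 cells) implanted into ICR mice, six per group; compound in saline ip once daily days 1-5; sacrifice on day 7; total packed cell volume (ascites volume × PCV) compared with controls as T/C %; mortality recorded.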

Mus musculus [10] = test: Toxicity in BDF1 mouse allografted with mouse L1210 cells assessed as mortality at 50 mg/kg, ip qd for 5 days; type: organism-based; set-up: dose 50 mg/kg, route intraperitoneal; settings: in vivo, 120 h
Outline: (§6)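 L1210 (1 × 10^5 cells) implanted into BDF1 mice, six per group; compound in saline ip once daily days 1-5; effect read as % increase in life span, ILS = [(treated life span/control life span) − 1] × 100.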

[11] = Acute toxicity in iv dosed dog; type: organism-based, Canis lupus familiaris; settings: in vivo
[12] = Acute toxicity in iv dosed mouse; type: organism-based; settings: in vivo
[13] = Antitumor activity against mouse S180A cells allografted in ip dosed ICR mouse administered qd for 5 days; type: functional; settings: 120 h
Outline: (§7)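 Ascites Sarcoma 180 (1 × 10^7 cells) implanted into ICR mice, six animals per group. Five daily ip injections in saline (days 1–5). Sacrificed day 7. T/C % computed from total packed cell volume (ascites volume × PCV) vs controls. Grades: 100-66 = -, 65-41 = +, 40-11 = ++, 10-0 = +++.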

L1210 [14] = test: Antitumor activity against mouse L1210 cells allografted in BDF1 mouse assessed as increase in host lifespan at 50 mg/kg, ip qd for 5 days relative to control; type: functional; settings: 120 h, route intraperitoneal; outline: as §6
Staphylococcus aureus = test: Antibacterial activity against Staphylococcus aureus FDA 209P JC-1 assessed as growth inhibition after 18 hrs by broth dilution method; type: functional; settings: FDA 209P JC-1, 18 h; outline: as §1
[15] = Ratio of compound LD50 to streptozotocin LD50 for JCL-ICR mouse; type: ADME, organism-based; settings: in vivo
Ehrlich = test: Antitumor activity against mouse EAC allografted in ICR mouse assessed as tumor growth at 150 mg/kg, ip qd for 5 days measured on day 7 relative to control; type: functional; settings: route intraperitoneal
Outline: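 Ehrlich ascites carcinoma (1 × 10^7 cells) implanted into ICR mice, six per group. Drug in saline ip, qd days 1–5. Mice killed day 7. Total packed cell volume = ascites volume × % packed cell volume; T/C % = TPCV treated/control × 100. Activity graded from T/C.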

[16] = Antitumor activity against mouse S180A allografted in ICR mouse assessed as tumor growth at 25 mg/kg, ip qd for 5 days measured on day 7 relative to control; type: functional; settings: route intraperitoneal; outline: as §7
Mus musculus [17] = test: Toxicity in ip dosed BDF1 mouse allografted with mouse L1210 cells assessed as optimal dose required for mortality administered qd for 5 days; type: organism-based; settings: in vivo, 120 h
Enterococcus faecalis = test: Antibacterial activity against Streptococcus faecalis ATCC 10541 assessed as growth inhibition after 18 hrs by broth dilution method; type: functional; settings: ATCC 10541, 18 h; outline: as §1
Mus musculus [18] = test: Toxicity in BDF1 mouse allografted with mouse L1210 cells assessed as mortality at 125 mg/kg, ip qd for 5 days; type: organism-based; set-up: dose 125 mg/kg, route intraperitoneal; settings: in vivo, 120 h; outline: as §6
Mus musculus [19] = test: Toxicity in ICR mouse allografted with mouse S180A assessed as mortality at 50 mg/kg, ip qd for 5 days; type: organism-based; set-up: dose 50 mg/kg, route intraperitoneal; settings: in vivo, 120 h; outline: as §5
Rattus norvegicus [20] = test: Diabetogenic activity in iv dosed Wistar rat assessed as increase in blood sugar level administered as single dose by glucose oxidase method; type: ADME, organism-based; settings: in vivo; outline: as §4
[21] = Antitumor activity against mouse S180A allografted in ICR mouse assessed as tumor growth at 50 mg/kg, ip qd for 5 days measured on day 7 relative to control; type: functional; settings: route intraperitoneal; outline: as §7
L1210 [22] = test: Antitumor activity against mouse L1210 cells allografted in BDF1 mouse assessed as increase in host lifespan at 125 mg/kg, ip qd for 5 days relative to control; type: functional; settings: 120 h, route intraperitoneal; outline: as §6
Rattus norvegicus [23] = test: Diabetogenic activity in Wistar rat assessed as increase in blood sugar level at 74.7 mg/kg, iv administered as single dose by glucose oxidase method; type: ADME, organism-based; set-up: dose 74.7 mg/kg, route intravenous; settings: in vivo; outline: as §4

SMILES: CO[C@@H]1O[C@H](CO)[C@@H](O)[C@H](O)[C@H]1NC(=O)N(C)N=O
- MIC (Bacillus subtilis): > 1000 µg/mL
- MIC (Klebsiella pneumoniae): > 1000 µg/mL
- MIC (Escherichia coli): > 1000 µg/mL
- Activity (L1210 [1]): 33 mg/kg/day
- LD10 (Mus musculus [2]): 800 mg/kg
- LD50 [3]: 1700 mg/kg
- MIC (Pseudomonas fluorescens): > 1000 µg/mL
- selectivity ratio [4]: 16
- Activity (Rattus norvegicus [5]): Non-toxic
- MIC (Proteus vulgaris): > 1000 µg/mL
- MIC (Shigella sonnei): > 1000 µg/mL
- MIC (Salmonella typhi): > 1000 µg/mL
- Activity (Rattus norvegicus [6]): Non-toxic
- MIC (Micrococcus luteus): > 1000 µg/mL
- Activity (Mus musculus [7]): Non-toxic
- Ratio (Mus musculus [8]): 2
- Activity (Mus musculus [9]): Non-toxic
- Activity (Mus musculus [10]): Non-toxic
- LD50 [11]: 400 mg/kg
- LD50 [12]: 1620 mg/kg
- ED90 [13]: 50 mg/kg/day
- ILS at 50 mg/kg (L1210 [14]): 40%
- MIC (Staphylococcus aureus): > 1000 µg/mL
- selectivity ratio [15]: 2
- T/C (Ehrlich): 1%
- T/C [16]: 22%
- Activity (Mus musculus [17]): 400 mg/kg/day
- MIC (Enterococcus faecalis): > 1000 µg/mL

SMILES: CCO[C@H]1O[C@H](CO)[C@@H](O)[C@H](O)[C@H]1NC(=O)N(C)N=O
- MIC (Bacillus subtilis): > 1000 µg/mL
- MIC (Klebsiella pneumoniae): > 1000 µg/mL
- MIC (Escherichia coli): > 1000 µg/mL
- LD10 (Mus musculus [2]): 2000 mg/kg
- LD50 [3]: 2050 mg/kg
- Activity (Mus musculus [18]): Non-toxic
- MIC (Pseudomonas fluorescens): > 1000 µg/mL
- MIC (Proteus vulgaris): > 1000 µg/mL
- MIC (Shigella sonnei): > 1000 µg/mL
- Activity (Mus musculus [19]): Non-toxic
- MIC (Salmonella typhi): > 1000 µg/mL
- MIC (Micrococcus luteus): > 1000 µg/mL
- Ratio (Mus musculus [8]): 2
- Activity (Rattus norvegicus [20]): Non-toxic
- T/C [21]: 38%
- ILS at 125 mg/kg (L1210 [22]): 64%
- MIC (Staphylococcus aureus): > 1000 µg/mL
- selectivity ratio [15]: 2
- MIC (Enterococcus faecalis): > 1000 µg/mL

SMILES: CCCO[C@@H]1O[C@H](CO)[C@@H](O)[C@H](O)[C@H]1NC(=O)N(C)N=O
- MIC (Bacillus subtilis): > 1000 µg/mL
- MIC (Klebsiella pneumoniae): > 1000 µg/mL
- MIC (Escherichia coli): > 1000 µg/mL
- LD10 (Mus musculus [2]): 1240 mg/kg
- LD50 [3]: 2150 mg/kg
- MIC (Pseudomonas fluorescens): > 1000 µg/mL
- MIC (Proteus vulgaris): > 1000 µg/mL
- MIC (Shigella sonnei): > 1000 µg/mL
- Activity (Mus musculus [19]): Non-toxic
- MIC (Salmonella typhi): > 1000 µg/mL
- MIC (Micrococcus luteus): > 1000 µg/mL
- Ratio (Mus musculus [8]): 2
- Activity (Mus musculus [10]): Non-toxic
- T/C [21]: 32%
- Activity (Rattus norvegicus [23]): Non-toxic
- ILS at 50 mg/kg (L1210 [14]): 30%
- MIC (Staphylococcus aureus): > 1000 µg/mL
- selectivity ratio [15]: 2
- MIC (Enterococcus faecalis): > 1000 µg/mL

— ChEMBL document CHEMBL3272319, “Alkyl streptozotocin analogues with improved biological activities” (J Med Chem, 1976)
